# Measured values of several laboratories.
# Each line is one published result; the experiments were not run side by side.
# CDK17 with cyclin Y: Cyclin-dependent kinase 17, with cyclin Y (CDK17, Homo sapiens, UniProt Q00537)
# CDK17: Cyclin-dependent kinase 17 (CDK17, Homo sapiens, UniProt Q00537)
SMILES,target,assay,setting,measurement,value
CC(C)S(=O)(=O)c1ccc2nccc(Nc3ccc4sc(C5CCCC5)nc4c3)c2c1,CDK17 with cyclin Y,"enzyme activity, inhibitor",1 µM,activity vs control,111%
COc1ccc2oc(-c3ccc4nc(N)oc4c3)c/c(=N\c3ccccc3NC(=O)CCN)c2c1,CDK17 with cyclin Y,binding,1 µM,remaining binding,100%
CCCCC(=O)Nc1ccc(-c2ccc3ncn(CCC)c(=O)c3c2)cn1,CDK17,"binding, competition with immobilised ligand",0.5 µM,remaining binding,100%
Cc1ccc(NC(=O)c2ccnc(C(F)(F)F)c2)cc1-c1cc(OCCO)nc(N2CCOCC2)c1,CDK17,"binding, competition with immobilised ligand",1 µM,remaining binding,98%
CO[C@@H]1[C@H](N(C)C(=O)c2ccccc2)C[C@H]2O[C@]1(C)n1c3ccccc3c3c4c(c5c6ccccc6n2c5c31)C(=O)NC4,CDK17,"enzyme activity, inhibitor",1 µM,inhibition,0%
C[C@H]1CC[C@H](n2c3cnccc3c3cnc(Nc4ccc5c(n4)CCN(C(=O)CO)C5)nc32)CC1,CDK17,"binding, competition with immobilised ligand",1 µM,remaining binding,24%
CC#CC(=O)N1CCC[C@H]1c1nc(-c2ccc(C(=O)Nc3ccccn3)cc2)c2c(N)nccn12,CDK17,"enzyme activity, inhibitor",1 µM,inhibition,0%
Cc1cc(O)c(-c2ccc([C@@H](C)CN(C)C)cc2)c2c1[nH]c(=O)c1sccc12,CDK17,"enzyme activity, inhibitor",0.1 µM,inhibition,2.42%
